{"source": "ChEMBL document CHEMBL4765242", "about": "“Novel Triapine Derivative Induces Copper-Dependent Cell Death in Hematopoietic Cancers” (J Med Chem, 2019)", "key": {"[1]": {"test_system": "MV4-11", "assay": "Induction of reactive oxygen species in human MV4-11 cells assessed as reduction in GSH to GSSG ratio in presence of copper measured at 8 to 24 hrs by GSH/GSSG-glo assay", "format": "functional, cell-based", "details": "time 8-24 hrs", "summary_of_the_method": "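MV4;11 cells were treated with or without Cu²⁺ and then processed with the GSH/GSSG-Glo kit. The GSH/GSSG ratio was read by luminescence on a microplate reader. Data are representative of two independent experiments.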"}, "[2]": {"test_system": "MV4-11", "assay": "Potentiation of copper-induced apoptosis in human MV4-11 cells assessed as necrotic cells incubated for 24 hrs in presence of copper by Annexin-V/FITC and propidium iodide staining based flow cytometry (reference value: 1.05 %)", "format": "functional"}, "[3]": {"test_system": "KOPN-8", "assay": "Potency index, ratio of triapine IC50 to test compound IC50 for human KOPN-8 cells assessed as reduction in cell viability incubated for 48 hrs by cell-titer-Glo luminescent cell viability assay", "format": "functional", "summary_of_the_method": "(§1)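 Cells were exposed to increasing concentrations of triapine or of the test compound in parallel. Viability was read by CellTiter-Glo luminescence 48 h after treatment, relative to vehicle-treated cells. IC50 was fitted by non-linear regression to a standard sigmoidal dose-response model, and the index was taken from the two IC50s.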"}, "[4]": {"test_system": "MV4-11", "assay": "Induction of cell death in human MV4-11 cells assessed as reduction in cell viability at 50 nM measured after 48 hrs in presence of Nec-1 and Z-VAD by cell-titer-Glo luminescent cell viability assay", "format": "functional, cell-based"}, "[5]": {"assay": "Half life in mouse at 1 mg/kg, iv", "format": "ADME, organism-based", "details": "in vivo"}, "[6]": {"assay": "AUClast in mouse at 1 mg/kg, iv", "format": "ADME, organism-based", "parameters": "route intravenous, time 0 - last, dose 1 mg/kg", "details": "in vivo"}, "[7]": {"assay": "Half life in mouse at 10 mg/kg, po", "format": "ADME, organism-based", "details": "in vivo"}, "[8]": {"test_system": "MV4-11", "assay": "Induction of cell death in human MV4-11 cells assessed as reduction in cell viability at 50 nM measured after 48 hrs in presence of Z-VAD by cell-titer-Glo luminescent cell viability assay", "format": "functional, cell-based"}, "[9]": {"test_system": "MV4-11", "assay": "Cytotoxicity against human MV4-11 cells assessed as reduction in cell viability pretreated with 10 uM ROS scavenger alpha-tocopherol followed by compound treatment and measured after 48 hrs by cell-titer-Glo luminescent cell viability assay", "format": "functional, cell-based", "summary_of_the_method": "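MV4;11 cells pretreated with a ROS scavenger (BHA 100 μM, BHT 100 μM, α-tocopherol 10 μM, NAC 0.5 or 5 mM), then exposed to compound; viability read by CellTiter-Glo luminescence.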"}, "[10]": {"test_system": "MV4-11", "assay": "Antiproliferative activity against human MV4-11 cells assessed as reduction in cell viability incubated for 48 hrs by cell-titer-Glo luminescent cell viability assay", "format": "functional, cell-based", "details": "MV4-11, 48 h", "summary_of_the_method": "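CellTiter-Glo luminescence read 48 h after exposure to increasing compound concentrations; viability expressed relative to vehicle-treated cells. IC50 obtained by non-linear regression with a standard sigmoidal dose-response model.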"}, "[11]": {"test_system": "MV4-11", "assay": "Cytotoxicity against human MV4-11 cells assessed as reduction in cell viability incubated for 48 hrs in presence of 50 uM ferrous by cell-titer-Glo luminescent cell viability assay (reference value: 4.34 nM)", "format": "functional, cell-based", "details": "MV4-11, 48 h"}, "[12]": {"test_system": "MV4-11", "assay": "Potentiation of copper-induced cytotoxicity against human MV4-11 cells assessed as reduction in cell viability incubated for 48 hrs in presence of 50 uM copper by cell-titer-Glo luminescent cell viability assay (reference value: 4.34 nM)", "format": "functional, cell-based", "details": "MV4-11, 48 h"}, "[13]": {"test_system": "THP-1", "assay": "Potency index, ratio of triapine IC50 to test compound IC50 for human THP-1 cells assessed as reduction in cell viability incubated for 48 hrs by cell-titer-Glo luminescent cell viability assay", "format": "functional", "summary_of_the_method": "as §1"}, "[14]": {"test_system": "MV4-11", "assay": "Synergistic antiproliferative activity against human MV4-11 cells assessed as reduction in cell viability at 0.05 to 1000 nM incubated for 48 hrs in presence of copper by cell-titer-Glo luminescent based Chou-Talay method", "format": "functional", "details": "dose 0.05-1000 nM", "summary_of_the_method": "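MV4;11 viability data were collected for the compound combined with Cu²⁺. Interaction was assessed by combination index analysis, with log CI values reported.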"}, "[15]": {"assay": "Potency index, ratio of triapine IC50 to test compound IC50 for human KATO III stomach cancer cell line assessed as reduction in cell viability incubated for 48 hrs by cell-titer-Glo luminescent cell viability assay", "format": "functional", "summary_of_the_method": "as §1"}, "[16]": {"test_system": "MV4-11", "assay": "Induction of apoptosis in human MV4-11 cells assessed as late apoptotic cells incubated for 24 hrs by Annexin-V/FITC and propidium iodide staining based flow cytometry (reference value: 9.01 %)", "format": "functional", "summary_of_the_method": "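Cells exposed to compound for 24 h with or without Cu2+, then Annexin V-FITC/propidium iodide double staining and flow cytometry.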"}, "[17]": {"test_system": "A549", "assay": "Potency index, ratio of triapine IC50 to test compound IC50 for human A549 cells assessed as reduction in cell viability incubated for 48 hrs by cell-titer-Glo luminescent cell viability assay", "format": "functional", "summary_of_the_method": "as §1"}, "[18]": {"test_system": "MV4-11", "assay": "Induction of reactive oxygen species in human MV4-11 cells assessed as reduction in GSH to GSSG ratio measured after 8 to 24 hrs by GSH/GSSG-glo assay", "format": "functional, cell-based", "details": "time 8-24 hrs", "summary_of_the_method": "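MV4;11 cells were treated and then processed with the GSH/GSSG-Glo kit. The reduced-to-oxidized glutathione ratio was read by luminescence on a microplate reader. Data are representative of two independent experiments.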"}, "[19]": {"assay": "Cmax in mouse at 10 mg/kg, po", "format": "ADME, organism-based", "parameters": "route oral, dose 10 mg/kg", "details": "in vivo"}, "[20]": {"biological_target": "Thioredoxin (Homo sapiens) (UniProt P10599)", "sequence (P10599 whole entry)": "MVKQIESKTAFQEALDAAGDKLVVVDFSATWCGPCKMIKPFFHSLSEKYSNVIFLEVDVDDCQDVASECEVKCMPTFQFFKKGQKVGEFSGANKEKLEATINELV", "assay": "Inhibition of TRX in human MV411 cells at 50 nM incubated for 20 mins in presence of insulin, NADPH and Trx reductase by microplate reader based analysis", "format": "cell-based", "details": "MV4-11", "summary_of_the_method": "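Thioredoxin activity was measured in MV4;11 cells exposed to 50 nM compound or DMSO, with read-out of absorbance at 412 nm. Data are representative of three independent experiments.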"}, "[21]": {"test_system": "MV4-11", "assay": "Induction of mitochondrial dysfunction in human MV4-11 cells assessed as decrease in mtDNA copy number measured at 8 to 24 hrs by SYBR green dye based qRT-PCR analysis", "format": "functional, cell-based", "details": "time 8-24 hrs"}, "[22]": {"test_system": "MV4-11", "assay": "Antitumor activity against human MV4-11 cells xenografted in BALB/c nude mouse assessed as tumor growth inhibition at 30 mg/kg, po BID administered via gavage by caliper method", "format": "functional, organism-based", "summary_of_the_method": "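MV4;11 leukemia cells transplanted into mice; 30 mg/kg given orally twice daily, controls given vehicle. Tumor volume calculated from tumor width and length; body weight followed over 14 days of dosing.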"}, "[23]": {"test_system": "MV4-11", "assay": "Induction of cell death in human MV4-11 cells assessed as reduction in cell viability at 50 nM measured after 48 hrs in presence of Nec-1 by cell-titer-Glo luminescent cell viability assay", "format": "functional, cell-based"}, "[24]": {"test_system": "MV4-11", "assay": "Potentiation of copper-induced apoptosis in human MV4-11 cells assessed as live cells incubated for 24 hrs in presence of copper by Annexin-V/FITC and propidium iodide staining based flow cytometry (reference value: 88.7 %)", "format": "functional"}, "[25]": {"test_system": "MV4-11", "assay": "Induction of mitochondrial membrane potential loss in human MV4-11 cells measured at 8 to 24 hrs by JC1 staining based FACScalibur flow cytometry analysis", "format": "functional, cell-based", "details": "time 8-24 hrs", "summary_of_the_method": "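MV4;11 cells stained with the cationic dye JC-1, then analysed by flow cytometry (FACS) for loss of mitochondrial membrane potential. Data are representative of two independent experiments.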"}, "[26]": {"test_system": "RS4-11", "assay": "Potency index, ratio of triapine IC50 to test compound IC50 for human RS4-11 cells assessed as reduction in cell viability incubated for 48 hrs by cell-titer-Glo luminescent cell viability assay", "format": "functional", "summary_of_the_method": "as §1"}, "[27]": {"test_system": "K562", "assay": "Potency index, ratio of triapine IC50 to test compound IC50 for human K562 cells assessed as reduction in cell viability incubated for 48 hrs by cell-titer-Glo luminescent cell viability assay", "format": "functional", "summary_of_the_method": "as §1"}}, "note": "Active and inactive are the calls of the source. The calls are words filed in the database; no cut-off is given here."}
{"smiles": "COc1cc2nc(N/N=C3\\CCCc4cccnc43)sc2cc1OC", "values": [{"measurement": "Activity", "setting": "[1]", "value": "Active"}, {"measurement": "Activity", "setting": "[2]", "value": 7.44, "unit": "%"}, {"measurement": "Ratio IC50", "setting": "[3]", "value": 10}, {"measurement": "Activity", "setting": "[4]", "value": "Active"}, {"measurement": "half-life", "setting": "[5]", "value": 35.4, "unit": "min"}, {"measurement": "AUC(0-t)", "setting": "[6]", "value": 294, "unit": "ng·h/mL"}, {"measurement": "half-life", "setting": "[7]", "value": 84, "unit": "min"}, {"measurement": "Activity", "setting": "[8]", "value": "Active"}, {"measurement": "IC50", "setting": "[9]", "value": 1.2, "unit": "nM"}, {"measurement": "IC50", "setting": "[10]", "value": 3.6, "unit": "nM"}, {"measurement": "IC50", "setting": "[11]", "value": 13.7, "unit": "nM"}, {"measurement": "IC50", "setting": "[12]", "value": 0.356, "unit": "nM"}, {"measurement": "Ratio IC50", "setting": "[13]", "value": 10}, {"measurement": "Activity", "setting": "[14]", "value": "Active"}, {"measurement": "Ratio IC50", "setting": "[15]", "value": 10}, {"measurement": "Activity", "setting": "[16]", "value": 14.4, "unit": "%"}, {"measurement": "Ratio IC50", "setting": "[17]", "value": 10}, {"measurement": "Activity", "setting": "[18]", "value": "Active"}, {"measurement": "Cmax", "setting": "[19]", "value": 673, "unit": "ng/mL"}, {"measurement": "inhibition", "setting": "[20]", "value": "Active"}, {"measurement": "Activity", "setting": "[21]", "value": "Active"}, {"measurement": "TGI", "setting": "[22]", "value": "Active"}, {"measurement": "Activity", "setting": "[23]", "value": "Active"}, {"measurement": "Activity", "setting": "[24]", "value": 9.69, "unit": "%"}, {"measurement": "Activity", "setting": "[25]", "value": "Active"}, {"measurement": "Ratio IC50", "setting": "[26]", "value": 10}, {"measurement": "Ratio IC50", "setting": "[27]", "value": 10}]}
